Data set [1] is described as follows: Toxic activity against VERO cells. The format is toxicity, cell-based. Particulars: Chlorocebus sabaeus. In a few lines: (§1)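 Cytotoxicity tested at concentrations up to 100 μM in PBM, CEM and Vero cells.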
Data set [2] concerns CCRF-CEM. The data set can be described thus: The cytotoxicity against CEM cells. The format is functional, cell-based. Particulars: Homo sapiens. In a few lines: as §1
The nature of data set [3]: Toxic activity against peripheral blood mononuclear cells. The data set is classed as toxicity. In a few lines:
as §1

Data set [4] has as its system HepG2. The data set can be described thus: In vitro effective concentration against hepatitis B virus was determined in 2.2.15 cells. The data set is classed as functional, cell-based. To be noted: Homo sapiens.
Data set [5] can be described thus: In vitro anti-HIV activity in peripheral blood mononuclear cells. The format is functional. A digest of the protocol:
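Antiviral assay in primary lymphocytes (peripheral blood mononuclear cells) infected with HIV-1; activity reported as EC50.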

In the case of `Nc1nc(=O)n([C@H]2C[Se][C@@H](CO)O2)cc1F`, the IC50 in data set [1], in data set [2] and in data set [3] was above 100 µM throughout. Moreover, the EC50 (commonly the concentration giving half of the maximal effect) in data set [4] was determined as 1.2 µM; in data set [5] it was 0.51 µM.

For the compound `Nc1nc(=O)n([C@@H]2C[Se][C@@H](CO)O2)cc1F`, the IC50 in data set [1], in data set [2] and in data set [3] was above 100 µM throughout. In addition, the EC50 in data set [5] was above 10 µM.

In the case of `Nc1ccn([C@@H]2CSC(CO)O2)c(=O)n1` (single isomer, unassigned) [LAMIVUDINE], the half-inhibitory concentration (IC50) in data set [1], in data set [2] and in data set [3] was above 100 µM throughout. In addition, the EC50 is 0.008 µM in data set [4] and 0.07 µM in data set [5].

Regarding `Nc1ccn([C@@H]2C[Se][C@@H](CO)O2)c(=O)n1`, the 50% inhibitory concentration (IC50) in data set [1], in data set [2] and in data set [3] was above 100 µM each time. This compound had a concentration giving a half-maximal response (EC50) in data set [5] of 2.4 µM.

With `Nc1ccn([C@H]2C[Se][C@@H](CO)O2)c(=O)n1`, the IC50 in data set [1], in data set [2] and in data set [3] was above 100 µM in each case. The concentration giving a half-maximal response (EC50) in data set [4] came out at 1.2 µM; in data set [5], 0.88 µM.

Source of the values: ChEMBL document CHEMBL1130145, “Synthesis, anti-human immunodeficiency virus and anti-hepatitis B virus activities of novel oxaselenolane nucleosides” (J Med Chem, 1997).
